Assay results: ChEMBL document CHEMBL1255468 (Antimicrob Agents Chemother, 2010)
Active and inactive are the calls of the source. The rule behind the calls is not given here.

What was measured:
Trypanosoma cruzi [1] = assay: Antitrypanosomal activity against Trypanosoma cruzi Y infected in mouse assessed as decrease in mouse mortality at 200 mg/kg, po after 20 days post infection; type: functional, organism-based; design: dose 200 mg/kg
Outline: (§1)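 Male Swiss mice (6–8 weeks, 18–20 g), 8–10 per group, infected i.p. with 10^4 bloodstream trypomastigotes (Y strain). On dpi 5, a single 200 mg/kg oral gavage dose was given in water with 10% Tween-80. Parasitemia was counted daily from dpi 6 to 21 by the Pizzi-Brener method. Body weight was recorded weekly. Mortality was recorded daily, and cumulative mortality at 40 dpi and M50 were calculated.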

Trypanosoma cruzi [2] = assay: Antitrypanosomal activity against Trypanosoma cruzi Y infected in mouse assessed as decrease in parasitemia in blood at 200 mg/kg, po upto 40 days post infection; type: functional; outline: as §1
Trypanosoma cruzi [3] = assay: Antitrypanosomal activity against Trypanosoma cruzi amastigotes infected in mouse peritoneal macrophages assessed as inhibition of infection after 3 day; type: functional, organism-based; conditions: 72 h
Outline: (§2)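 Swiss mouse peritoneal macrophages (3 × 10^5/well) were plated for 24 h, then infected with Y-strain trypomastigotes (10:1) in DMEM with 10% FCS for 3 h. Free parasites were washed off, and compounds were added at 2.5–30 µM final for 1–4 days. Cells were fixed in Bouin's solution and stained with Giemsa. Percent infection and endocytic index (parasites/100 cells) were counted, and IC50 was derived. Three independent experiments.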

Trypanosoma cruzi [4] = assay: Antitrypanosomal activity against Trypanosoma cruzi trypomastigotes assessed as shortening of flagellum at 11.6 uM after 24 hrs by scanning electron microscopy; type: functional, organism-based
Outline: (§3)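 Trypomastigotes (5 × 10^6/ml) were treated for 24 h and adhered to poly-L-lysine coverslips. They were fixed in 2.5% glutaraldehyde in 0.1 M cacodylate (pH 7.2) for 40 min and postfixed for 30 min in 1% OsO4, 0.8% ferricyanide and 2.5 mM CaCl2. Samples were acetone-dehydrated, critical-point dried, gold-coated (20 nm) and examined by scanning EM.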

Mus musculus [5] = assay: Toxicity in mouse assessed as GOT level in blood at 400 mg/kg, po after 4 days; type: organism-based; design: dose 400 mg/kg, route oral; conditions: in vivo, 96 h
Outline: (§4)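 Uninfected male Swiss mice, 8–10 per group, received by gavage either a single 400 mg/kg dose or 10 doses of 100 mg/kg (vehicle water with 10% Tween-80). GOT, GPT and urea were measured directly in blood with the Reflotron system, and body weight was recorded. Single-dose toxicity was analyzed 4 days after treatment.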

Mus musculus [6] = assay: Toxicity in mouse assessed as body weight at 400 mg/kg, po after 4 days; type: organism-based; design: dose 400 mg/kg, route oral; conditions: in vivo, 96 h; outline: as §4
Trypanosoma cruzi [7] = assay: Antitrypanosomal activity against Trypanosoma cruzi infected in mouse assessed as decrease in mortality rate at 100 mg/kg, po after 6 days post infection; type: functional, organism-based; design: dose 100 mg/kg
Outline: (§5)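 Male Swiss mice, 8–10 per group, infected i.p. with 10^4 bloodstream trypomastigotes. From dpi 6, mice received 10 consecutive daily gavage doses of 100 mg/kg in water with 10% Tween-80. Parasitemia was read daily on dpi 6–21 by the Pizzi-Brener method. Mortality was noted daily, and %CM at 40 dpi and M50 were calculated.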

Trypanosoma cruzi [8] = assay: Antitrypanosomal activity against Trypanosoma cruzi amastigotes infected in mouse peritoneal macrophages assessed as inhibition of infection after 1 day; type: functional, organism-based; conditions: 24 h; outline: as §2
Trypanosoma cruzi [9] = assay: Antitrypanosomal activity against Trypanosoma cruzi amastigotes infected in mouse peritoneal macrophages assessed as inhibition of infection after 2 day; type: functional, organism-based; conditions: 48 h; outline: as §2
Trypanosoma cruzi [10] = assay: Antitrypanosomal activity against Trypanosoma cruzi trypomastigotes assessed as shrinkage of cell surface and body at 11.6 uM after 24 hrs by scanning electron microscopy; type: functional, organism-based; outline: as §3
Trypanosoma cruzi [11] = assay: Antitrypanosomal activity against Trypanosoma cruzi infected in mouse assessed as reduction in inflammatory foci in cardiac muscle at 100 mg/kg, po after 6 days post infection; type: functional, organism-based; design: dose 100 mg/kg; conditions: Muscle tissue
Outline: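 Infected mice were dosed by gavage at 100 mg/kg daily for 10 days from dpi 6. Two mice per group were euthanized at 14 dpi. Paraffin heart sections were stained with hematoxylin-eosin. Under a 40× objective, parasite nests and inflammatory foci (≥10 mononuclear cells) were counted per mm2 over 30 fields.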

[12] = Cytotoxicity against Swiss mouse peritoneal macrophages after 48 hrs by MTT assay; type: cell-based, Peritoneal macrophage cell; conditions: read-out: LC50
Outline: (§6)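 Uninfected host cells were exposed to compounds at 37°C for 2 days, with compound stocks in DMSO. Cells were Swiss mouse peritoneal macrophages or primary mouse embryo heart muscle cells (18-day embryos, trypsin/collagenase dissociated, gelatin-coated coverslips, DMEM with horse and fetal calf sera, chicken embryo extract). Viability was read by MTT at 490 nm to give LC50.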

Trypanosoma cruzi [13] = assay: Antitrypanosomal activity against Trypanosoma cruzi amastigotes infected in mouse embryo heart muscle cells assessed as endocytic index at 40 uM; type: functional, organism-based
Outline: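 Mouse embryo heart muscle cells (10^5/well) were plated on gelatin-coated coverslips and infected after 24 h with trypomastigotes at 10:1 parasite/host cell. After another 24 h, cultures were washed and exposed to compounds at 10–40 µM final. At intervals, cells were fixed in Bouin's solution and stained with Giemsa. Percent infection and endocytic index (parasites/100 cells) were counted, and IC50 was derived.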

Mus musculus [14] = assay: Toxicity in mouse assessed as GPT level in blood at 400 mg/kg, po after 4 days; type: organism-based; design: dose 400 mg/kg, route oral; conditions: in vivo, 96 h; outline: as §4
Trypanosoma cruzi [15] = assay: Antitrypanosomal activity against Trypanosoma cruzi amastigotes infected in mouse peritoneal macrophages assessed as endocytic index after 2 day; type: functional, organism-based; conditions: 48 h; outline: as §2
Trypanosoma cruzi [16] = assay: Antitrypanosomal activity against Trypanosoma cruzi amastigotes infected in mouse peritoneal macrophages assessed as endocytic index after 4 day; type: functional, organism-based; conditions: 96 h; outline: as §2
Trypanosoma cruzi [17] = assay: Antitrypanosomal activity against Trypanosoma cruzi Y infected in mouse assessed as decrease in mouse mortality at 200 mg/kg, po upto 40 days post infection; type: functional, organism-based; design: dose 200 mg/kg; outline: as §1
Trypanosoma cruzi [18] = assay: Antitrypanosomal activity against Trypanosoma cruzi infected in mouse assessed as decrease in parasitemia in blood at 100 mg/kg, po after 6 days post infection; type: functional; conditions: 144 h; outline: as §5
Mus musculus [19] = assay: Toxicity in mouse assessed as urea level in blood at 400 mg/kg, po after 4 days; type: organism-based; design: dose 400 mg/kg, route oral; conditions: in vivo, 96 h; outline: as §4
Trypanosoma cruzi [20] = assay: Antitrypanosomal activity against Trypanosoma cruzi amastigotes infected in mouse peritoneal macrophages assessed as inhibition of infection after 4 day; type: functional, organism-based; conditions: 96 h; outline: as §2
[21] = Cytotoxicity against swiss mouse HMC after 48 hrs by MTT assay; conditions: read-out: LC50; outline: as §6
[22] = Selectivity index, ratio of LC50 for mouse peritoneal macrophages to IC50 for inhibition of Trypanosoma cruzi amastigotes
Outline: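 SI = LC50/IC50 in peritoneal macrophages. LC50 came from the 2-day MTT assay on uninfected macrophages. Cells were Bouin-fixed and Giemsa-stained, and endocytic index (parasites/100 cells) was counted. Three independent experiments.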

Trypanosoma cruzi [23] = assay: Antitrypanosomal activity against Trypanosoma cruzi amastigotes infected in mouse peritoneal macrophages assessed as endocytic index after 3 day; type: functional, organism-based; conditions: 72 h; outline: as §2
Trypanosoma cruzi [24] = assay: Antitrypanosomal activity against Trypanosoma cruzi amastigotes infected in mouse peritoneal macrophages assessed as endocytic index after 1 day; type: functional, organism-based; conditions: 24 h; outline: as §2

Cn1c([N+](=O)[O-])cnc1-c1nnc(N/N=C\c2cc(C(C)(C)C)c(O)c(C(C)(C)C)c2)s1
Activity (Trypanosoma cruzi [1]): inactive
Activity (Trypanosoma cruzi [2]): Active

Cn1c([N+](=O)[O-])cnc1-c1nnc(N/N=C\c2ccc(O)cc2)s1
IC50 (Trypanosoma cruzi [3]): 6.2 µM
Activity (Trypanosoma cruzi [4]): Active
Activity (Mus musculus [5]): 76.6 U/L
Activity (Mus musculus [6]): 25.5 g
Activity (Trypanosoma cruzi [7]): inactive
IC50 (Trypanosoma cruzi [8]): 7.1 µM
IC50 (Trypanosoma cruzi [9]): 6 µM
Activity (Trypanosoma cruzi [10]): Active
Activity (Trypanosoma cruzi [11]): Active
CC50 at 48 h [12]: > 100 µM
Activity (Trypanosoma cruzi [13]): inactive
Activity (Mus musculus [14]): 24.4 U/L
IC50 (Trypanosoma cruzi [15]): 2900 nM
IC50 (Trypanosoma cruzi [16]): 1300 nM
Activity (Trypanosoma cruzi [17]): Active
inhibition in vivo at 100 mg/kg (Trypanosoma cruzi [18]): 46%
Activity (Mus musculus [19]): 58.6 mg/dL
IC50 (Trypanosoma cruzi [20]): 1700 nM
CC50 at 48 h [21]: > 240 µM
Ratio LC50/IC50 [22]: >41
IC50 (Trypanosoma cruzi [23]): 3.2 µM
IC50 (Trypanosoma cruzi [24]): 5 µM
Activity (Trypanosoma cruzi [2]): 50%
